Reference: ChEMBL document CHEMBL1154117, “Synthesis and evaluation of a novel series of quinoline derivatives with immunosuppressive activity” (Bioorg Med Chem, 2009)

Key:
[1] = Cytotoxicity against BALB/c mouse splenocytes at 10 uM after 48 hrs by MTT assay; format: cell-based, Splenocyte; details: read-out: INH
Procedure, shortened: (§1)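 BALB/c spleen single-cell suspension, erythrocytes depleted with Tris-buffered NH4Cl (0.155 M NH4Cl, 16.5 mM Tris, pH 7.2). Cells cultured in RPMI-1640 with 10% FBS and compound diluted from DMSO stock (0.1% DMSO in control). Medium-alone cells served as control. MTT (5 mg/mL) added 4 h before end of culture, then SDS/DMF lysis buffer (pH 7.2) for 6 h. Absorbance read at 570 nm and growth inhibition % calculated.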

[2] = Immunosuppressive activity in BALB/c mouse splenocytes assessed as inhibition of concanavalin A-induced cell proliferation at 30 uM after 48 hrs by MTT assay; format: functional; details: Splenocyte
Procedure, shortened: (§2)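 Spleen cells (5 × 10⁵) from male BALB/c mice aged 6–8 weeks, erythrocytes lysed, stimulated with ConA 5 μg/mL in RPMI-1640/10% FBS. Compounds diluted from DMSO stock. ConA-stimulated cells used as control. Proliferation read by MTT added 4 h before end of culture, SDS/DMF lysis for 6 h, absorbance at 570 nm.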

[3] = Immunosuppressive activity in BALB/c mouse splenocytes assessed as inhibition of concanavalin A-induced cell proliferation at 100 uM after 48 hrs by MTT assay; format: functional; details: Splenocyte; procedure, shortened: as §2
[4] = Cytotoxicity against BALB/c mouse splenocytes at 100 uM after 48 hrs by MTT assay; format: cell-based, Splenocyte; details: read-out: INH; procedure, shortened: as §1
[5] = Cytotoxicity against BALB/c mouse splenocytes at 30 uM after 48 hrs by MTT assay; format: cell-based, Splenocyte; details: read-out: INH; procedure, shortened: as §1
[6] = Immunosuppressive activity in BALB/c mouse splenocytes assessed as inhibition of concanavalin A-induced cell proliferation at 10 uM after 48 hrs by MTT assay; format: functional; details: Splenocyte; procedure, shortened: as §2

Structure (SMILES)	cytotoxicity at 48 h, 10 µM [1] [%]	inhibition at 30 µM [2] [%]	inhibition at 100 µM [3] [%]	cytotoxicity at 48 h, 100 µM [4] [%]	cytotoxicity at 48 h, 30 µM [5] [%]	inhibition at 10 µM [6] [%]
COc1cc(OC)c2c(=O)cc[nH]c2c1	6.1	3.7	12.3	7.5	7.8	0.1
COc1cc(OC)c2c(O[C@@H]3O[C@H](CO)[C@@H](O)[C@H](O)[C@H]3O)ccnc2c1	7.6	6	20.4	9.5	9.1	3.6
COc1cc(OC)c2c(O[C@@H]3O[C@H](CO)[C@H](O)[C@H](O)[C@H]3O)ccnc2c1	6.2	11.2	17.8	17	4.2	4.2
COc1cc(OC)c2c(O[C@@H]3OC[C@@H](O)[C@H](O)[C@H]3O)ccnc2c1	6.9	14.9	41	11.2	9.1	10.3
CCCCCCCCC(=O)Oc1ccnc2cc(OC)cc(OC)c12	6.4	2	31.9	11.6	2	4.4
COc1cc(OC)c2c(OC(=O)c3cccc(Cl)c3)ccnc2c1	3.1	42	90.8	12.2	9.4	20.6
O=c1cc[nH]c2cc(O)cc(O)c12	1.8	1.7	18	8.6	10.9	-0.9
Cc1cc(=O)c2c(O)cc(O)cc2[nH]1	9.1	4.4	26.7	11.2	9.9	7.5
CCCCCCCC/C=C\CCCCCCCC(=O)Oc1ccnc2cc(OC)cc(OC)c12	4.1	8.5	22.2	7.2	8.8	4.4
COc1cc(OC)c2c(OC(=O)c3ccccc3I)cc(C)nc2c1	-3.4	54	91.5	37.6	18.2	19.9
COc1cc(OC)c2c(OC(C)=O)ccnc2c1	8.3	9.7	22.7	11.3	11.2	4.1
CCCCC(=O)Oc1ccnc2cc(OC)cc(OC)c12	4.5	5.3	13.9	9.4	10.5	4.1
COc1cc(OC)c2c(=O)cc(C)[nH]c2c1	6.5	35.4	57.2	23.6	14.7	15.9
COc1cc(OC)c2c(OC(=O)c3ccc(Cl)cc3)ccnc2c1	3.4	47.4	86.3	21.9	0.3	30.1
COc1cc(OC)c2c(OC(=O)c3ccccc3)cc(C)nc2c1	-7.6	34.8	81.5	13.7	-0.2	5.7
COc1cc(OC)c2c(OC(=O)c3ccccc3)ccnc2c1	0	13.1	35.4	7.7	4.6	6.2
